SENP8 block-1 – blocks the human protease SENP8 | Q96LD8 | actives 1.2% (n = 330,000) | purified SENP8, Z-RLRGG-aminoluciferin cleavage, luminescence | inhibition, % at 10 µM; in the data active = inhibition above about 50%
SENP1 inh – blocks the human SENP1 SUMO protease catalytic domain; recombinant SENP1 catalytic domain, CyPet-SUMO1-YPet FRET cleavage; inhibition, % at 10 µM; actives 0.21% (n = 360,000);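 active = inhibition at least 30% at 10 µM, raw YFP signal under a set limit, fluorescence ratio 0.5 to 1.5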;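 also: 0% = enzyme with DMSO and 100% = no enzyme wells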
Target sequence (Q9P0U3 419-644 limits assumed): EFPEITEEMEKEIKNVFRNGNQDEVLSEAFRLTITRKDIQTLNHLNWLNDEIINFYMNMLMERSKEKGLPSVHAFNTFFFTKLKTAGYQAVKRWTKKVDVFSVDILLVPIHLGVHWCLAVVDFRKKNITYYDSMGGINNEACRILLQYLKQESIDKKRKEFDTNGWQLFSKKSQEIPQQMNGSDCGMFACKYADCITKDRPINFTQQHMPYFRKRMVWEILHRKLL
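Controls: no-enzyme wells low, DMSO-plus-enzyme wells high control. Test system: human recombinant His6-tagged SENP1 catalytic domain enzyme. Reagent: SFCypet-SUMO1-SFYpet FRET protein substrate, 25 nM final. Doses: one dose per compound, 10 µM, 0.5% DMSO. Detection: FRET, CFP and YFP emission. Timing: 50 min reaction at room temperature.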
Platelet DG rel – modulates dense granule release in human platelets | human platelet-rich plasma, SFLLRN dense granule ATP release, luminescence | inhibition, %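 (compounds screened at 7.5 µM in platelet-rich plasma)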 | actives 0.22% (n = 300,000);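 active = mean replicate score, as percent of positive control, at or above 50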
SENP7 block – blocks the human protease SENP7; AID 434973; recombinant SENP7, Z-RLRGG-aminoluciferin luminescence, 40 min; inhibition, % at 5 µM; Q9BQF6; actives 1.5% (n = 330,000);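 active = inhibition above about 50% at the single test dose, limit read from the data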;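 also: plate controls were DMSO with enzyme for no effect and no enzyme buffer wells for full effect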
SENP6 block – SENP6 protease inhibition; Q9GZR1; Recombinant SENP6 catalytic domain, aminoluciferin luminescence; inhibition, % at 10 µM; actives 1.8% (n = 330,000); AID 2599;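 active = inhibition above about 50% at the single tested dose, limit read from the data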;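 also: plate controls were DMSO wells with enzyme for no effect and DMSO wells lacking enzyme for full effect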
SENP8 block-2 – blocks human SENP8 cleavage of Nedd8 substrate; Q96LD8; actives 0.64% (n = 360,000); inhibition, % at 20 µM; recombinant SENP8, Nedd8 substrate fluorescence; in the data active = inhibition mostly above about 40%, no sharp cut-off; inactive = mostly below about 27%
SENP8 confirm – confirmation of human SENP8 protease inhibitors. shares compounds with SENP7 block. Recombinant SENP8, Z-RLRGG-aminoluciferin luminescence, 60 min. inhibition, % at 12.5 µM. actives 40% (n = 6,200). AID 488912;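 active = mean inhibition across replicates above about 50%, limit read from the data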
SENP6 confirm – confirmation of human SENP6 protease inhibitors; AID 488915; actives 58% (n = 6,200); inhibition, % at 12.5 µM; shares compounds with SENP7 block; recombinant SENP6, Z-RLRGG-aminoluciferin luminescence
SENP7 confirm – human SENP7 inhibition, confirmed; recombinant SENP7, Z-RLRGG-aminoluciferin luminescence, 40 min; AID 488917; inhibition, % at 12.5 µM; shares compounds with SENP7 block; actives 69% (n = 6,200)
Casp3 SENP sel – caspase-3 inhibition (SENP selectivity assay); inhibition, % at 12.5 µM; purified caspase-3, Z-DEVD-aminoluciferin luminescence, 60 min; AID 488918; shares compounds with SENP7 block; actives 60% (n = 6,200);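 active = mean inhibition above about 50%, limit read from the data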;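 also: plate controls were enzyme with DMSO for no effect and wells without caspase-3 for full effect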
Target sequence (P42574 28-227 limits assumed): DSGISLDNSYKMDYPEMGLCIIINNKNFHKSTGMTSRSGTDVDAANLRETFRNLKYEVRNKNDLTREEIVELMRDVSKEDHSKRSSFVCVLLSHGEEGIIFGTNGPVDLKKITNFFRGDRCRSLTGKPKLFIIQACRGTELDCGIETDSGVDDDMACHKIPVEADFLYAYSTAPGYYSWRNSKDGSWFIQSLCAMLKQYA
Luc interf – luminescence interference (SENP counter-screen). shares compounds with SENP7 block. Pre-incubated SENP8/Z-RLRGG-aminoluciferin, luciferase luminescence interference. inhibition, % at 12.5 µM. actives 39% (n = 6,200);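 active = mean inhibition above about 50% when retested at one dose, limit read from the data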;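 also: plate controls were DMSO wells with completed reaction for no effect and substrate without enzyme for full effect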
Numbers without * were called inactive; i = inactive; . = no result given. A selection: hits, their analogues and other compounds. The true share with any hit is near 2.6%.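 The calls were made as follows, unless noted: active = mean inhibition above about 50% in the one-dose retest (limit read from the data); inactive = the rest.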

SMILES	SENP8 block-1	SENP1 inh	Platelet DG rel	SENP7 block	SENP6 block	SENP8 block-2	SENP8 confirm	SENP6 confirm	SENP7 confirm	Casp3 SENP sel	Luc interf
COc1ccc(C(=O)Nc2ccccc2C(N)=O)cc1	5	2	5	37	65*	-23	22	19	68*	65*	53*
C=CCN(CC=C)C(=O)c1ccc(OC2CCN(C(C)=O)CC2)c(OC)c1	5	1	4	0	15	7	.	.	.	.	.
CCN(CC)S(=O)(=O)c1ccc(N=Nc2cc(C)cc(Br)c2O)cc1	-2	3	-6	-10	-6	34	.	.	.	.	.
Nc1c(-c2ccccc2)cnn1-c1cccc(Cl)c1	84*	2	15	94*	90*	6	90*	90*	99*	87*	81*
CCOC(=O)c1c(NC(=O)c2noc(C)c2[N+](=O)[O-])sc(C(C)=O)c1C	-1	4	2	4	-16	-6	.	.	.	.	.
COc1ccc(/C=C/C(=O)c2ccc(O)cc2)cc1	90*	2	11	74*	91*	35	65*	48	64*	49	83*
Cc1ccc(NC(=O)CSc2nnc(-c3ccncc3)n2C)cc1C	3	0	-5	1	-2	15	.	.	.	.	.
Cc1cccc2nnc(-c3ccccc3)n12	.	1	.	.	.	-3	.	.	.	.	.
COc1ccc2oc(=O)c(C(=O)Nc3ccccc3O)cc2c1	75*	3	12	95*	77*	32	61*	78*	94*	74*	21
COc1ccc(N=Nc2ccc(O)c3ncccc23)cc1	-17	2	1	-7	-11	28	.	.	.	.	.
CC(=O)Nc1nc(=O)c2ccccc2s1	-5	-1	11	2	-5	16	.	.	.	.	.
O=C(CCCN1C(=O)/C(=C\c2ccccc2)SC1=S)Nc1ccc(C(=O)O)cc1	66*	3	-3	23	82*	10	10	6	12	5	13
O=C1c2cc3c(cc2CCC1c1ccc2c(c1)OCO2)OCO3 (centres undefined)	.	3	.	.	.	-3	.	.	.	.	.
O=C(OCC(=O)N1CCc2ccccc21)c1ccccc1[N+](=O)[O-]	86*	1	.	91*	87*	4	94*	94*	102*	95*	74*
Cc1ccc(-c2nc3ccccc3c(=O)o2)cc1	7	5	-1	45	54*	-16	39	32	47	22	33
CCC(C)(C)C1CCc2[nH]nc(C(=O)NC3CCCC3)c2C1 (centres undefined)	5	3	.	-3	7	12	.	.	.	.	.
CCCCn1c(NC(C)=O)c(C#N)c2nc3ccccc3nc21	34	-21	-10	66*	97*	-322	12	31	14	4	0
Oc1ccccc1-c1csc(-c2ccccc2)n1	71*	2	2	83*	76*	8	-25	74*	92*	44	38
Cc1cc(C)c(C(=O)COC(=O)CCn2c(C)csc2=O)cc1C	-1	-1	9	3	0	-2	.	.	.	.	.
CC(CC(=O)Nc1ccc2c(c1)c(=O)n(C)n2Cc1ccc(Cl)cc1)C(F)(F)F (centres undefined)	.	5	.	.	.	-479	.	.	.	.	.
COc1nc(NC(C)(C)C)nc(Oc2ccc(=O)n(-c3ccccc3)n2)n1	4	6	-4	9	-14	2	.	.	.	.	.
